The list is not random: actives were taken first. Their share in the collection is about 1.6%.
PKA-R1A act – activates the PKA-R1A holoenzyme complex; P00514+P68181; PKA-R1A dissociation, Cy5-IP20 fluorescence polarization; scaled: DMSO 0%, 113 µM cGMP 100%; activation, % at 11.4 µM; hit rate 0.083% among 340,000; AID 504707;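 active = percent activation above the mean of all tested compounds plus 3 SD, cut at about 19% in these data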;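 note: higher means more PKAc released from R1A so a rise in polarization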
PfG6PD inh – PfG6PD (Plasmodium falciparum) enzyme inhibition; PfGluPho enzyme, NADPH resazurin-diaphorase fluorescence; inhibition, % at 20 µM; hit rate 0.78% among 350,000; AID 504690;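 active = inhibition reaching at least a set limit at 20 µM in the primary screen, cut at about 59% in these data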;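 note: 0% = DMSO wells with substrate and 100% = DMSO wells lacking glucose-6-phosphate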
T cell HTS – modulates CD8 T cell binding to vesicles. response (vesicle binding), % at 7 µM. AID 2052. 2C CD8+ T cell-vesicle binding, flow cytometry; hits give low values. hit rate 0.068% among 330,000;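 active = response, share of CD8 T cells binding vesicles, and their 90th percentile fluorescence all below set limits, cut at about 80% in these data, passing the limit was not always enough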;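 note: values below 100% mean blocked vesicle binding to the CD8+ T cells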
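Material: murine 2C transgenic CD8+ T lymphocytes / Also added: QL9-peptide-loaded Drosophila micro-vesicles bearing Ld, ICAM-1 and B7-1 / Schedule: binding step 1.5 h, 37 °C, antibody labelling 20 min, ice / Signal: flow cytometry, PE anti-B7-1 (FL2) versus Alexa647 anti-CD8 (FL8), PFA-fixed / Evaluation: percent CD8+ FL2 mean versus row control / Benchmarks: naked versus QL9-loaded vesicles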
ATG4B inhibitor – inhibitors of human ATG4B cysteine protease | Q9Y4P1 | ATG4B cleavage of LC3-PLA2, NBD-HPC fluorescence, 1 h | inhibition, % at 8.33 µM | hit rate 0.51% among 340,000 | AID 504462; in the data active = inhibition above about 40%
PKA-R2B act – PKA-R2B complex activation. P22694+P31323. PKA-R2B holoenzyme dissociation, Cy5-IP20 fluorescence polarization; R2B truncated from residue 108, S112A mutant; 0% DMSO only, 100% 113 µM cGMP. activation, % at 11.4 µM. hit rate 0.079% among 340,000. AID 504700;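 active = activation above a cutoff set at the mean over all compounds plus 3 SD, cut at about 18% in these data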;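 note: higher means more holoenzyme dissociation and a rise in polarization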
HKDC1 inh – blocks human hexokinase HKDC1 activity | Q2TB90 | recombinant HKDC1, G6PDH/diaphorase resazurin coupled fluorescence | inhibition, % at 20 µM | hit rate 0.16% among 340,000;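 active = inhibition above about 35% when tested at 20 µM, limit read from the data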;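 note: plate controls were DMSO wells with enzyme for no effect and DMSO wells lacking enzyme for full effect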
Target sequence (Q2TB90 whole entry, looked up): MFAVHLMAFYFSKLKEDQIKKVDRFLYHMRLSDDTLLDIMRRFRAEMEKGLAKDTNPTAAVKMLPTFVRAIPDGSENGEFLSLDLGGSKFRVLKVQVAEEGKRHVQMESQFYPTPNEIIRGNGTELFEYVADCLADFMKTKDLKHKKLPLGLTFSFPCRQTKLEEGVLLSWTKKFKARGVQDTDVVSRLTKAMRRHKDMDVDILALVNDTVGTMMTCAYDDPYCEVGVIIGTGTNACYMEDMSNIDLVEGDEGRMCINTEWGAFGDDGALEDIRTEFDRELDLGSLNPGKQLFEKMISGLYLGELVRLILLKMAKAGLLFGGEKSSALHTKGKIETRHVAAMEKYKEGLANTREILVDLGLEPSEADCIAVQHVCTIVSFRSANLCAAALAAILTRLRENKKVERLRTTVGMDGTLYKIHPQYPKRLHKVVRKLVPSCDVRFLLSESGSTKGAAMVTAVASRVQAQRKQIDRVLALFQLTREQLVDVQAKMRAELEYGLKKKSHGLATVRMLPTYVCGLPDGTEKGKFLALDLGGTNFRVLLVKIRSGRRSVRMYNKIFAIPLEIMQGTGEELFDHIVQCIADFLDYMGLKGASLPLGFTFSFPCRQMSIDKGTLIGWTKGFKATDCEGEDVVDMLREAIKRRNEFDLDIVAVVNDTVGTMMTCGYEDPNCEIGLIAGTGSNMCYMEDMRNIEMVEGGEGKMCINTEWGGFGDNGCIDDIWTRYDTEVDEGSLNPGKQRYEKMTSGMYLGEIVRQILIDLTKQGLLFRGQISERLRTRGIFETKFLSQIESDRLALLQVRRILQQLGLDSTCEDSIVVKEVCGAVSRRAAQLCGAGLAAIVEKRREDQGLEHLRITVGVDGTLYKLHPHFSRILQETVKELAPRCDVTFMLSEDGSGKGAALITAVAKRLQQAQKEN
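System: Recombinant HKDC1 hexokinase | Amount: HKDC1 at 5 µg/mL | Reagent: Glucose with 1 mM ATP | Doses: Single 20 µM dose | Incubation: Reaction time 90 min, room temperature, protected from light | Signal: Coupled resazurin fluorescence, excitation 525 nm, emission 613 nm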
PfGluPho conf – confirmation of Plasmodium falciparum G6PD inhibitors. shares compounds with PfG6PD inh. inhibition, % at 20 µM. recombinant PfGluPho, NADPH-diaphorase-resazurin fluorescence. hit rate 34% among 2,400;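 active = inhibition of at least 50% at 20 µM in any single replicate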;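 note: 0% = DMSO with substrate and 100% = DMSO lacking glucose-6-phosphate substrate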
Diaph ctr 10uM – diaphorase inhibition or oxidation at 10 uM NADPH | diaphorase-coupled resazurin reduction, fluorescence, NADPH 10 uM | AID 504862 | shares compounds with PfG6PD inh | hit rate 39% among 820 | inhibition, % at 20 µM;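 active = average inhibition reaching 50% or more with the compound at 20 µM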;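 note: resorufin red fluorescence formed as diaphorase reduces resazurin using NADPH; 0% = DMSO with enzyme and 100% = DMSO without enzyme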
Diaphorase 30uM – inhibits diaphorase or oxidizes, flagging false PfG6PD hits | Diaphorase/resazurin coupled assay, resorufin fluorescence, 30 uM NADPH | hit rate 29% among 820 | inhibition, % at 20 µM | shares compounds with PfG6PD inh;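 active = inhibition averaging 50% or more, tested at 20 µM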;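 note: 0% = DMSO with enzyme and 100% = DMSO wells lacking diaphorase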
The depositor's hits bear a star; i = inactive; x = no result given.

SMILES | PKA-R1A act | PfG6PD inh | T cell HTS | ATG4B inhibitor | PKA-R2B act | HKDC1 inh | PfGluPho conf | others
COc1ccc(Cl)cc1/C=N/NC(=O)c1c(-c2ccccc2)noc1C | -10 | 127* | 228 | -11 | -4 | 4 | 99* | Diaph ctr 10uM=96*;Diaphorase 30uM=83*
Cc1ccc(C)c2c1cc(C)c1nnc(SCC(=O)c3cccs3)n12 | 7 | 60* | 241 | -5 | 9 | 3 | 36
Cc1nnc(SCC(=O)NCc2ccc3c(c2)OCO3)n1C | -7 | 4 | 358 | 0 | -6 | -9 | x
CCOC(=O)c1c(NC(=O)C2CCCO2)sc(C(=O)OC(C)(C)C)c1C (stereo not drawn) | 1 | 63* | 367 | -4 | 11 | -5 | 12
COc1ccc([N+](=O)[O-])cc1/C=N/NC(=O)/C(=C\c1cccs1)NC(=O)c1ccccc1 | 5 | 99* | i | -7 | -1 | -1 | 82* | Diaph ctr 10uM=86*;Diaphorase 30uM=70*
O=C(Nc1ccc(Nc2ccccc2)cc1)c1ccc(Cl)c([N+](=O)[O-])c1 | -5 | 18 | 256 | 5 | -1 | 3 | x
CCOc1cc(/C=C2\N=C(SC)SC2=O)cc([N+](=O)[O-])c1OC(C)=O | -5 | 3 | 310 | 31 | -5 | 13 | x
Cc1ccc2c(c1)C(c1ccc(N3CCOCC3)cc1)=NNC(c1cccs1)=N2 | 1 | 21 | 242 | 13 | -6 | 7 | x
S=c1[nH]c2ccccc2n1CCOc1ccccc1 | -2 | 37 | 605 | 0 | 9 | -2 | x
Cc1ccc(Cc2c(-c3ccc(Br)cc3)nc3cc(C)ccn23)cc1 | 4 | 109* | x | x | -6 | x | 14
COc1ccc(C=O)cc1COc1ccc2c(c1)OCO2 | -3 | 9 | x | -2 | -8 | 5 | x
Cn1c(=O)c2c([nH]c(=S)n2CCCc2ccccc2)n(C)c1=O | -9 | 68* | 206 | 2 | -8 | -6 | 53* | Diaph ctr 10uM=-34;Diaphorase 30uM=-26
CC(=O)Oc1oc(-c2ccccc2)nc1C=Nc1ccc(N(C)C)cc1 | 11 | 10 | 279 | -6 | -2 | 3 | x
CCOc1ccc(S(=O)(=O)N2CCC(C(=O)Nc3ccc(C)c(S(=O)(=O)N4CCOCC4)c3)CC2)cc1 | -11 | 3 | x | -17 | 2 | 2 | x
COc1ccc(NC(=O)C2Cc3ccccc3CN2C(=O)c2ccccc2)cn1 (stereo not drawn) | -2 | 61* | 222 | -7 | -11 | 1 | 48
O=C(NCCCO)c1ccc2nc(-c3ccco3)c(-c3ccco3)nc2c1 | 6 | 75* | x | 0 | -11 | 11 | -7
Oc1ccc(NCc2ccccc2OCc2ccccc2)cc1 | -11 | 73* | 362 | 12 | 0 | 15 | 50* | Diaph ctr 10uM=-10;Diaphorase 30uM=-16
C(=N\n1cnnc1)/c1cccc(OCCOc2ccccc2)c1 | -3 | 7 | 238 | -8 | 2 | 7 | x
Cc1cc(Oc2ccc(OCC(N)=O)nn2)nc(Cl)n1 | -15 | -6 | 191 | -3 | -18 | -9 | x
COc1cc2c(cc1NC(=O)Nc1ccc(C)cc1)oc1ccccc12 | -3 | 2 | 331 | 12 | 2 | 4 | x
Oc1ccc(N2CCN(c3ccnc4cc(Cl)ccc34)CC2)cc1 | -14 | 66* | 650 | -28 | -13 | 3 | -5
COc1ccc(/C=N/Nc2nnc(C)n2N)cc1OC | 9 | 61* | 79 | 3 | 1 | 5 | 7
Cc1cc(C(=O)CCC(=O)Nc2cccc(F)c2)c(C)s1 | -5 | 5 | x | x | 2 | x | x
O=C(CN1CCN(c2ccc(O)cc2)CC1)Nc1cc(S(=O)(=O)N2CCCC2)ccc1Cl | 7 | 67* | 745 | -7 | -6 | 12 | 30
Cc1onc(-c2ccccc2)c1C(=O)N/N=C/c1cc(Br)c(Br)o1 | 2 | 64* | 276 | 1 | -12 | 3 | 28
SMILES | PKA-R1A act | PfG6PD inh | T cell HTS | ATG4B inhibitor | PKA-R2B act | HKDC1 inh | PfGluPho conf | others
CC1=CC(C)(C)Nc2ccc(OC(=O)CN3C(=O)c4ccccc4C3=O)cc21 | -13 | 75* | 182 | -4 | -11 | 14 | 35
COc1ccc(OC)c2c1C(=O)c1ccccc1C2=O | x | 22 | 317 | -17 | x | 19 | x
Cc1cccc(-n2c(=S)[nH]c3sc4c(c3c2=O)CCc2ccccc2-4)c1 | -5 | 67* | x | -10 | -10 | 6 | 52* | Diaph ctr 10uM=-24;Diaphorase 30uM=6
Cc1ccc(NC(=O)c2sc(=S)n(-c3cc(C)ccc3F)c2N)cc1 | -16 | 75* | 357 | -5 | -8 | -8 | 25
Cc1ccc(Nc2n[nH]c(=S)s2)cc1F | -2 | 72* | x | 0 | -10 | -2 | 23
COc1ccc(CCn2c(NN=C3CCCCC3)nc3c2c(=O)[nH]c(=O)n3C)cc1 | 4 | 106* | 359 | 1 | 3 | 11 | 81* | Diaph ctr 10uM=-8;Diaphorase 30uM=-5
Nc1nonc1-n1nnc(C(=O)N/N=C/c2cccc(F)c2)c1-c1ccc2c(c1)OCO2 | -9 | 106* | 84 | -8 | 1 | 1 | 85* | Diaph ctr 10uM=75*;Diaphorase 30uM=65*
N#CC(=C1C=CC(=NO)C(Cl)=C1)c1ccc(Cl)cc1 | -6 | 31 | x | -5 | -3 | 14 | x
Cc1ccccc1-n1c(N)c(C(=O)Nc2ccc(F)cc2)sc1=S | 6 | 34 | 398 | 0 | -11 | -2 | x
Oc1c(Br)cc(Br)cc1C=Nc1cccc2ncccc12 | -12 | 48 | 434 | 16 | -6 | 31 | 36
O=C(NCCN1C(=O)S/C(=C\c2cccnc2)C1=O)c1ccc([N+](=O)[O-])s1 | -11 | 17 | 306 | -6 | -10 | 11 | x
